# A selection: hits, their analogues and other compounds. The true share with any hit is near 3.1%.
# UHRF1 MBD2 ctr = human UHRF1 methylated DNA binding inhibitors. Q96T88. hit rate 0.75% among 370,000. inhibition, % at 4.4 µM. UHRF1 binding to methylated oligo, TR-FRET; in the data active = inhibition above about 21%;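 also: UHRF1 SRA domain binding a hemimethylated CpG hairpin DNA probe; 0% = median of test compound wells and 100% = reference inhibitor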
# PRMT1 FP inh = inhibitors of human PRMT1 | hit rate 1.3% among 370,000 | recombinant PRMT1, activity-based probe fluorescence polarization | Q99873 | inhibition, % at 2.79 µM;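 active = inhibition above about 21% made by adding two undisclosed values, limit read from the data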
# Target sequence (Q99873 whole entry, looked up): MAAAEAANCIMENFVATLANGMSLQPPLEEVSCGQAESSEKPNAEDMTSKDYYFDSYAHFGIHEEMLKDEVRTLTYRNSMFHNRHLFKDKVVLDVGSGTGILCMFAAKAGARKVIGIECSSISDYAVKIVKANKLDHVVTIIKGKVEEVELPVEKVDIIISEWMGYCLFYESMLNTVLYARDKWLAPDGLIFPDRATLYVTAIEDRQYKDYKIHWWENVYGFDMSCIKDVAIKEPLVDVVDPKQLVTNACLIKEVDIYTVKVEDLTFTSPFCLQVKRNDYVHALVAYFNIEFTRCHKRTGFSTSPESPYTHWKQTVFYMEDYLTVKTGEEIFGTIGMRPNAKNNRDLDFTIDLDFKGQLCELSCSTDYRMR
# LEDGF integ inh = blocks HIV-1 LEDGF/p75-dependent DNA integration; TR-FRET IN-LEDGF/p75 DNA integration, Eu/Cy5; hit rate 0.64% among 370,000; inhibition, % at 3.7 µM; AID 743269;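 active = inhibition above the screen-wide mean plus 3 SD, cut at about 13% in these data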;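 also: signal is the Cy5 over europium emission ratio at 671 and 618 nm; 0% = plate median of compound wells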
# MBD2 DNA inh = MBD2-methylated oligo binding inhibition; TR-FRET, MBD2 binding to methylated oligonucleotide; inhibition, % at 4.4 µM; Q9UBB5; AID 686964; hit rate 0.31% among 370,000; in the data active = inhibition above about 13%
# ABHD5-PLIN5 inh = ABHD5-PLIN5 protein interaction inhibition; hit rate 0.78% among 360,000; inhibition, % at 4 µM; Q00G26+Q8WTS1; Split G. princeps luciferase complementation, luminescence, 4 h;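 active = inhibition above the mean inhibition across every tested compound plus 3 SD, cut at about 22% in these data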;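 also: 0% = DMSO only wells and the 100% control is not disclosed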
# RBBP9 inh = human RBBP9 hydrolase inhibition. inhibition, % at 7.94 µM. hit rate 0.2% among 220,000. recombinant RBBP9, FP-Rh probe fluorescence polarization. AID 1515;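 active = inhibition above the campaign mean of all tested compounds plus 3 SD, cut at about 14% in these data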;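 also: plate controls were DMSO wells with RBBP9 for no effect and wells lacking RBBP9 protein for full effect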
# Target sequence (O75884 whole entry, looked up): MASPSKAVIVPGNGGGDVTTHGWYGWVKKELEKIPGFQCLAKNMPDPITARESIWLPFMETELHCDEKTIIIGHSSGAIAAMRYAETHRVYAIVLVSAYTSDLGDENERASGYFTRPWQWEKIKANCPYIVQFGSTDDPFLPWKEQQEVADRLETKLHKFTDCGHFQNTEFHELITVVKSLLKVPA
#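 Assay system: recombinant human RBBP9; Reagent: Serine-hydrolase probe FP-Rh, 375 nM pre-mixing; Doses: 7.94 µM single dose, 0.794% DMSO; Incubation: 30 min then 45 min, 25 °C; Detection: fluorescence polarization (mP), excitation 525 nm, emission 598 nm; Evaluation: percent inhibition from mP, scaled between DMSO and no-protein wells.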
# An asterisk follows results filed as active; . = no result given; ! = repeats disagree.
SMILES,UHRF1 MBD2 ctr,PRMT1 FP inh,LEDGF integ inh,MBD2 DNA inh,ABHD5-PLIN5 inh,RBBP9 inh
Cc1ccccc1NC1=C/C(=N\S(=O)(=O)c2cccs2)c2ccccc2C1=O,-1.5,5.8,46.7*,-4.8,-8.9,-2.1
Cc1ccc(-c2cc(C(=O)OCC(=O)N(C)c3c(N)n(Cc4ccccc4)c(=O)[nH]c3=O)c3ccccc3n2)o1,1.5,23.9*,-1.2,1.6,8.1,.
Cc1ccc(-c2nc3ccc(Br)cn3c2Cc2ccccc2)cc1,18.5,2.4,-0.6,4.3,-18.3,.
O=C(NCc1ccco1)[C@@H]1CSC2c3ccccc3C(=O)N21 (some centres not stated),-3.2,21.2*,6.6,4.5,8.2,-7.5
C=C1CC(COc2ccc3c(C)c(Cl)c(=O)oc3c2)(c2ccccc2)OC1=O (configuration not stated),-4.1,1.2,2.0,-2.6,62.2*,.
COc1ccc(CNC(=O)CN2CCN(C(c3ccccc3)c3ccccc3)CC2)cc1,1.3,-0.9,-1.0,1.4,5.1,-10.4
CCOC(=O)C1=C(C)N(c2ccc(OC)cc2)C(=O)/C1=C\c1cccs1,24.9*,1.0,1.8,7.8,-5.1,-13.9
COC(=O)[C@]1(C#N)CC(=O)N(C)[C@@H]1c1ccccc1,-0.6,-9.9,9.9,-0.5,.,.
Cc1ccc(-c2csc(NCCn3c(-c4ccncc4)nc4ccccc43)n2)cc1,22.3*,3.1,0.0,-4.1,10.5,.
O=S(=O)(Nc1nc2c(s1)CCCC2)c1ccc2ccccc2c1,1.4,-0.8,-0.1,-0.1,-4.1,-5.1
Cc1nn(C)c(C)c1/C=C/C(=O)O,39.4*,-2.2,3.7,12.9,-0.3,-1.4
O=C(CSc1nnc(-c2cccc(Cl)c2)n1Cc1ccco1)c1ccc(F)cc1,-2.1,-3.1,-2.9,0.7,.,.
O=c1c2cc3cc(Cl)ccc3nc2ncn1CCc1c[nH]c2ccccc12,-0.8,-3.3,8.1,1.8,.,.
Cc1ccc(NC(=O)CN2C(=O)S/C(=C\c3ccc(-c4cccc(C(=O)O)c4C)o3)C2=O)cc1,.,.,.,.,.,6.4
CCOC(=O)N1CCN(CCC(=O)c2ccc(OC)cc2)CC1,3.2,21.4*,-0.6,-2.0,1.8,-4.3
COc1ccc(-c2cc(-c3nnc(SCC(=O)NC4CCCCC4)n3N)[nH]n2)cc1,2.2,-2.4,-0.4,0.7,.,.
COc1ccc2c(CC(=O)OCC(=O)Nc3sc4c(c3C#N)CCC(C)C4)coc2c1 (configuration not stated),40.8*,-2.7,-2.5,-1.4,-6.9,-9.2
COC(=O)c1cc2c(c3c4cc(F)ccc4n(S(=O)(=O)c4ccc(C)cc4)c13)C(=O)N(Cc1ccc(N(C)C)cc1)C2,-2.5,3.8,-2.8,-5.2,.,.
CCOC(=O)N1CCC(NC(=O)c2cc(C(=O)NCc3ccc(F)cc3)ccc2CO)CC1,22.6*,-0.9,8.7,11.2,0.3,-9.2
Cc1cc(C)c2nc3sc(=Cc4ccc(-c5ccccc5C(=O)O)o4)c(=O)n3c2c1,24.2*,5.8,9.1,7.3,-5.0,.
Cc1nn(-c2cccc(Cl)c2)c2nc(-c3ccco3)cc(C(=O)O)c12,7.9,12.6,13.1,1.4,7.2,-15.1
COc1ccc(Cc2c(-c3ccc(C)cc3)nc3ccc(Cl)cn23)c(C)c1,7.5,-2.7,0.3,0.4,-4.0,.
Cc1ccc2c(c1)C1CS(=O)(=O)N(Cc3ccc(F)cc3)CN1C2 (configuration not stated),-4.8,1.6,1.1,1.7,.,.
CC(=Cc1ccccc1)C(=O)c1ccccc1,13.4,-3.5,5.9,3.5,-5.4,.
Cc1ccc(CNc2ccc([N+](=O)[O-])cc2C(N)=O)cc1,-0.9,13.1,2.8,0.7,-14.1,.
SMILES,UHRF1 MBD2 ctr,PRMT1 FP inh,LEDGF integ inh,MBD2 DNA inh,ABHD5-PLIN5 inh,RBBP9 inh
N=C1/C(=C\c2ccc(-c3cccc(C(=O)O)c3)o2)C(=O)N=C2SC=C(c3ccccc3)N12,14.2,22.0*,11.7,3.9,0.0,-5.3
Nc1nc(N)nc(-c2cc(O)ccc2O)n1,0.4,2.7,0.0,-2.8,-0.6,.
Cc1ccc(-n2c(Cc3cccs3)nnc2SCc2ccc(C#N)cc2)cc1,-1.8,-3.4,0.7,-2.0,.,.
O=C(OCC(=O)N1CCN(C(=O)c2ccco2)CC1)c1cccc(S(=O)(=O)N2CCc3ccccc32)c1,20.8*,-4.7,0.0,-2.0,-2.4,-8.5
CCN1CCN(Cc2ccc(NC(=O)c3cc(NC(=O)c4cc(C)on4)cc(OC)c3)cc2C(F)(F)F)CC1,1.8,2.2,-2.9,0.0,8.2,.
COc1ccc(CCNC(=O)/C=C/c2ccco2)cc1OC,-1.1,22.6*,4.7,-0.8,14.3,.
Cc1cc2c(cc1C)C(=O)C(Br)=C(N)C2=O,-17.0,-5.4,1.3,-15.4,-12.1,.
O=c1[nH]c2ccccc2c(O)c1O,5.0,75.0*,-9.0,3.1,98.3*,15.6*
CC(=O)Oc1cc(C(=O)OCC(=O)NC23CC4CC(CC(C4)C2)C3)cc(OC(C)=O)c1OC(C)=O,14.6,6.1,43.6*,8.2,-5.8,.
Cc1ccc(Cl)cc1N1CCN(C(=O)CCS(=O)(=O)c2ccc3c(c2)NC(=O)CO3)CC1,23.0*,0.5,1.8,-1.2,-0.6,.
CN(C)c1ccc(/C=C/C(=O)c2ccc3c(c2)OCO3)cc1,-4.0,-12.9,1.1,-6.9,-0.9,.
CCOC(=O)C1=C(N)Oc2cc(C)[nH]c(=O)c2C1c1ccncc1 (configuration not stated),-0.4,-5.5,-2.0,1.5,-4.8,-9.5
Cc1ccc(-c2cnc(NC(=O)c3cccc(Br)c3)s2)c(C)c1,25.6*,3.0,-1.8,13.0,-4.0,-4.8
COc1ccc2c(CC(=O)OCC(=O)N(C)c3c(N)n(Cc4ccccc4)c(=O)[nH]c3=O)coc2c1,21.6*,0.7,-0.9,4.7,5.0,.
O=C(NC1CCCCN(Cc2ccc(Cl)cc2)C1=O)c1ccc(Cl)cc1Cl (configuration not stated),-2.3,-3.0,0.5,1.3,.,.
CCCCCCC(=O)n1ccc2ccc(-c3ccc4ccn(Cc5ccc(OC)cc5)c4c3)cc21,1.2,4.2,-4.9,-1.0,.,.
Cc1nn(C)c(Cl)c1/C=C/C(=O)O,0.2,1.5,-6.5,2.1,-0.1,1.3
CC(C)(C)Cc1c(-c2ccc(F)cc2)nc2ccc(Br)cn12,20.8*,-1.7,0.7,-3.4,-17.8,.
C#CCOCCOCCOCCNc1nc(N2CCOCC2)nc(N2CCN(C(=O)CCCCCCCCCCNC(=O)Cn3cc(CCCCCN)nn3)CC2)n1,-0.1,4.3,-1.2,7.3,3.2,.
CN(C)c1nc(N)nc(-c2cccnc2)n1,0.2,-3.6,-0.1,2.3,2.2,-5.8

# Screens from PubChem BioAssay.
